# Screens deposited in PubChem by Johns Hopkins Ion Channel Center.
# Hits are enriched below; roughly 2.3% of the tested compounds scored in any of these assays.
# TRPC4 agonist = activators of mouse TRPC4 channel; B-score at 10 µM; HEK293 TRPC4beta/mu-opioid, Fluo4 calcium fluorescence; active compounds read high; Q9QUQ5; AID 2237; 0.49% of 310,000 active;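 active = B-score above 5 SD of library B-scores, and initial fluorescence ratio not above library mean plus 5 SD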;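 also: positive B-score marks a calcium rise read as TRPC4 activation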
# Target sequence (Q9QUQ5 whole entry, looked up): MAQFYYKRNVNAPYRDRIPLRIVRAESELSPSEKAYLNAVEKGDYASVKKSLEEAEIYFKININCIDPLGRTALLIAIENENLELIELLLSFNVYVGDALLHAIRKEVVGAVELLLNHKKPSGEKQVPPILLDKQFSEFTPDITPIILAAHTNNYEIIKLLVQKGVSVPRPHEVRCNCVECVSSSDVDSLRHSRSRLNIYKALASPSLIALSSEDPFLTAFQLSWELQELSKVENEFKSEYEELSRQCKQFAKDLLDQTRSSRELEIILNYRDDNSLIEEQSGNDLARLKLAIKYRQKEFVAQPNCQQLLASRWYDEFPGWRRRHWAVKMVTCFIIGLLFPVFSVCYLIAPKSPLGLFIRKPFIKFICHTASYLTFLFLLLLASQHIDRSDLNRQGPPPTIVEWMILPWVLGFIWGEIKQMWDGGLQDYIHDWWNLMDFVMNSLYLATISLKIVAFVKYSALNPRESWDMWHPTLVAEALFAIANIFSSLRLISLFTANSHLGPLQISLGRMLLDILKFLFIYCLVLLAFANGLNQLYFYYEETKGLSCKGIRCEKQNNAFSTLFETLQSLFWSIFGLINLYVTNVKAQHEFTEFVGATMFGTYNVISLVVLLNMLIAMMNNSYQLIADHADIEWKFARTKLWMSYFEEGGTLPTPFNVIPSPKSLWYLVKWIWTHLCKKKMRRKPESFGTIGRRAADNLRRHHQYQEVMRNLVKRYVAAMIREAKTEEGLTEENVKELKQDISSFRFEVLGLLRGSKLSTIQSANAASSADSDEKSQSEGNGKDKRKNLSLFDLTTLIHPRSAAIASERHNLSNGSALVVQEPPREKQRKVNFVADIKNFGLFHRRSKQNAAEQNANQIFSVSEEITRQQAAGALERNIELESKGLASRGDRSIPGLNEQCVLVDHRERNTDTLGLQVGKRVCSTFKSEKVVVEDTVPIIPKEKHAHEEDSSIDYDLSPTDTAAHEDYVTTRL
#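 Assay system: HEK293 cells stably co-expressing mouse TRPC4beta and mu-opioid receptor / Timing: Fluo4 dye loading 45 min at room temperature, 110 s recording / Signal: Fluo4 calcium-sensitive dye fluorescence, kinetic, 1 Hz baseline / Read-out: integrated baseline-normalised fluorescence ratio, converted to per-well B score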
# TRPC4 potent = TRPC4 (mouse) allosteric potentiation | AID 2227 | Q9QUQ5 | HEK293 TRPC4beta/mu-opioid, DAMGO EC20, Fluo-4 Ca2+ flux; active compounds read high | B-score at 10 µM | 0.42% of 310,000 active;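 active = B-score of calcium response area above 5 SD of library B-scores, with initial fluorescence ratio within 5 SD of library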
# TRPC6 act = mouse TRPC6 channel activation. Q61143. HEK293-TRPC6 membrane potential dye fluorescence; active compounds read high. B-score at 10 µM. 0.13% of 310,000 active;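 active = B-score of the integrated fluorescence ratio above library mean plus 3 SD, and starting fluorescence ratio within library mean plus 5 SD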;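 also: higher score means more depolarization so channel activation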
# TRPC4 block = blocks the mouse TRPC4 cation channel; HEK293 TRPC4beta/mu-opioid, DAMGO-evoked Fluo4 calcium flux; active compounds read low; 0.39% of 300,000 active; AID 2247; Q9QUQ5; B-score at 10 µM;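 active = B-score over 3 SD under the library average, no early fluorescence shift, positive overall ratio signal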
#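 Assay system: Stable TRPC4beta/mu-opioid receptor HEK293 cells | Reagent: DAMGO in two steps, submaximal then maximal | Compound dosing: Single concentration per test compound | Signal: Fluo4 Ca2+ flux fluorescence | Evaluation: Per-well B score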
# TRPC6 inhibitor = inhibitors of mouse TRPC6 channel; Q61143; HEK293-TRPC6, membrane potential dye, ACh-evoked depolarization; active compounds read low; B-score at 10 µM; 1.1% of 310,000 active;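 active = B-score under library mean minus 3 SD, initial fluorescence not abnormally high, positive integrated signal ratio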;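 also: B-score derived from integrated fluorescence ratio over the kinetic read; more negative B-score means stronger inhibition of depolarization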
# TRPC4 sel inh 2 = mouse TRPC4 off-target activity of TRPC6 inhibitors, second screen; shares compounds with TRPC6 inhibitor; HEK293 TRPC4/MOR, membrane potential dye fluorescence; channel activated by saturating DAMGO dose; inhibition, % at 10 µM; 42% of 920 active;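 active = compounds whose fluorescence signal differed from control wells by over 3 SD, either direction, in both duplicate plates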
# TRPC4 spec = selectivity of TRPC6 inhibitors: effect on mouse TRPC4 | activity change, negative = inhibition, % at 10 µM | HEK293 TRPC4/mu-opioid, membrane potential fluorescence | 61% of 920 active | AID 2777 | shares compounds with TRPC6 inhibitor;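 active = rise or fall in signal beyond 3 SD of buffer-only wells in both replicate plates, either sign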;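 also: integrated kinetic ratio of fluorescence range over baseline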
# HEK293 MPD ctr 2-1 = parental HEK293 nonspecific activity of TRPC6 inhibitors, second screen. shares compounds with TRPC6 inhibitor. parental HEK293 membrane potential dye fluorescence; maximal acetylcholine challenge after compound addition. signal change vs control, % at 10 µM. AID 2779. 31% of 920 active;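 active = membrane potential signal moving either way by over 3 SD of the maximum-effect control, in both duplicate plates, meaning non-specific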
# HEK293 MPD ctr-1 = parental HEK293 nonspecific activity of TRPC6 inhibitors. parental HEK293 membrane potential dye fluorescence. membrane potential signal change, % at 10 µM. shares compounds with TRPC6 inhibitor. 60% of 920 active;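 active = membrane potential signal shifting up or down by more than 3 SD of buffer-only wells, on both duplicate plates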
# HEK293 MPD ctr-2 = counter-screen for TRPC6 modulators: effect in parental HEK293 cells; shares compounds with TRPC6 inhibitor; membrane potential dye fluorescence; membrane potential signal change, % at 10 µM; 51% of 2,400 active; AID 488924;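 active = membrane potential signal moves up or down beyond 5 SD from buffer-only wells, on both duplicate plates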
# HEK293 MPD ctr 2-2 = second check of TRPC6 modulator effects in parental HEK293 cells | shares compounds with TRPC6 inhibitor | membrane potential dye fluorescence; after compound, maximal acetylcholine stimulation | inhibition, % at 10 µM | 14% of 2,400 active | AID 488926;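 active = membrane potential signal drops by more than 5 SD from the mean control signal, in both duplicate plates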
# TRPC4/MOR mod = tests whether TRPC6 modulators also affect mouse TRPC4 | shares compounds with TRPC6 inhibitor | HEK293 TRPC4/mu-opioid, membrane potential fluorescence | AID 488927 | percent change from control (negative = decrease, positive = increase), % at 10 µM | 69% of 2,400 active;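 active = membrane potential signal moved up or down beyond 5 SD of buffer control wells, in both duplicate plates, actives on both sides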
# TRPC4 ctr inh 2 = mouse TRPC4 off-target activity of TRPC6 modulators, second screen. shares compounds with TRPC6 inhibitor. HEK293 TRPC4/mu-opioid, membrane potential dye fluorescence; stimulated with maximal-effect DAMGO. inhibition, % at 10 µM. 55% of 2,400 active. AID 488928;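 active = drop in membrane potential signal beyond 5 SD of the control wells in both duplicate plates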;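 also: TRPC4 counter screen for TRPC6 hits run under conditions tuned for TRPC6 not TRPC4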
# TRPC6 inh conf = confirmation of mouse TRPC6 inhibitors; shares compounds with TRPC6 inhibitor; HEK293-TRPC6, membrane potential dye, ACh-evoked depolarization; inhibition, % at 10 µM; 43% of 3,300 active; AID 488960;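 active = fluorescence ratio falls more than 5 SD below the full-stimulation control mean, in both duplicate runs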;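 also: integrated fluorescence ratio of peak minus minimum over baseline after agonist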
# TRPC6 act confirm = confirmation of mouse TRPC6 activators. 11% of 2,800 active. HEK293-TRPC6 membrane potential dye fluorescence, FDSS. shares compounds with TRPC6 inhibitor. activation, % at 10 µM;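 active = ratio signal rise beyond 5 SD above unstimulated control wells' mean, seen in both duplicate runs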
# Numbers stand for hits; – = inactive; · = no result given; + = active, no number.
SMILES,TRPC4 agonist,TRPC4 potent,TRPC6 act,TRPC4 block,TRPC6 inhibitor,HEK293 MPD ctr-2,HEK293 MPD ctr 2-2,TRPC4/MOR mod,TRPC4 ctr inh 2,TRPC6 inh conf,TRPC6 act confirm,others
CCOC(=O)c1c[nH]c2c(Cl)ccc(Cl)c2c1=O,–,–,–,–,-6.06,-324.5%,–,-39.0%,43.0%,–,–,
Cc1cc(C)cc(N(CC(=O)NC(C)(C)C)C(=O)CNC(=O)c2cccs2)c1,–,–,–,–,-5.4,–,–,–,–,–,–,
CCCCOc1ccc(C(=O)OC(C)CN(C)C)cc1 (stereo not given),–,–,12,–,–,218%,–,35%,34%,–,102%,
O=C(O)COc1ccccc1/C=N/NC(=O)c1cccc(S(=O)(=O)N2CCOCC2)c1,–,–,–,–,–,·,·,·,·,·,·,
C=CCn1c(Oc2cccc(C)c2)nc2c1c(=O)n(C)c(=O)n2C,–,–,–,–,–,·,·,·,·,·,·,
C=C(C)CC1(NC(C)c2ccccc2)CCCCC1 (stereo not given),–,–,–,–,-5.1,–,–,24%,–,–,–,
C/C(=N/OC(=O)c1c(-c2ccccc2Cl)noc1C)c1cnccn1,–,–,–,–,-6.05,107.5%,–,21.0%,–,52.5%,·,
Cc1nn(C(C)C(=O)NCCCN2CCCCCC2)c(=O)c2cc3sccc3n12 (stereo not given),–,–,–,–,–,·,·,·,·,·,·,
N=C(N)SCc1ccc(O)c([N+](=O)[O-])c1,–,–,–,–,–,·,·,·,·,·,·,
COc1ccc(CN(C(=O)CN2C(=O)COc3ccccc32)C2CCCC2)c(OC)c1,–,–,12,–,–,319%,–,–,–,–,–,
CCOc1ccc(CNc2ccc3c(c2)ncn3C(C)(C)C)cc1,–,–,–,–,-8.5,·,·,·,·,66%,–,TRPC4 sel inh 2=–;TRPC4 spec=–;HEK293 MPD ctr 2-1=–;HEK293 MPD ctr-1=–
Cc1cc2oc(=O)cc(CN3CCN(C/C=C/c4ccccc4)CC3)c2cc1O,–,–,–,–,–,·,·,·,·,·,·,
CCOc1ccc(C(=O)Nc2ccc3[nH]ncc3c2)cc1,–,–,–,–,–,·,·,·,·,·,·,
O=c1oc2ccccc2c(N2CCCCC2)c1CN1CCCCC1,–,–,–,–,-5.1,106%,–,26%,–,–,·,
CCN1CCN(Cc2cc(=O)oc3cc4c(cc23)CCC4)CC1,–,–,–,–,-5.1,-70%,–,-8.0%,40%,–,–,
Cc1cccc(N2CCN(C(=O)CN3CCOc4ccccc43)CC2C)c1 (stereo not given),–,–,–,–,–,·,·,·,·,·,·,
O=C(NNC(=S)NC(=O)c1cccc([N+](=O)[O-])c1)c1ccc(O)cc1,–,–,–,–,–,·,·,·,·,·,·,
